{
  "source": "paper PMC4646787",
  "about": "(Science Advances, 2015)",
  "key": {"XA21 [1]": {"molecular_target": "T1, XA21 (Oryza sativa subsp. indica, UniProt Q1MX30)", "T1 sequence (Q1MX30 24-1025)": "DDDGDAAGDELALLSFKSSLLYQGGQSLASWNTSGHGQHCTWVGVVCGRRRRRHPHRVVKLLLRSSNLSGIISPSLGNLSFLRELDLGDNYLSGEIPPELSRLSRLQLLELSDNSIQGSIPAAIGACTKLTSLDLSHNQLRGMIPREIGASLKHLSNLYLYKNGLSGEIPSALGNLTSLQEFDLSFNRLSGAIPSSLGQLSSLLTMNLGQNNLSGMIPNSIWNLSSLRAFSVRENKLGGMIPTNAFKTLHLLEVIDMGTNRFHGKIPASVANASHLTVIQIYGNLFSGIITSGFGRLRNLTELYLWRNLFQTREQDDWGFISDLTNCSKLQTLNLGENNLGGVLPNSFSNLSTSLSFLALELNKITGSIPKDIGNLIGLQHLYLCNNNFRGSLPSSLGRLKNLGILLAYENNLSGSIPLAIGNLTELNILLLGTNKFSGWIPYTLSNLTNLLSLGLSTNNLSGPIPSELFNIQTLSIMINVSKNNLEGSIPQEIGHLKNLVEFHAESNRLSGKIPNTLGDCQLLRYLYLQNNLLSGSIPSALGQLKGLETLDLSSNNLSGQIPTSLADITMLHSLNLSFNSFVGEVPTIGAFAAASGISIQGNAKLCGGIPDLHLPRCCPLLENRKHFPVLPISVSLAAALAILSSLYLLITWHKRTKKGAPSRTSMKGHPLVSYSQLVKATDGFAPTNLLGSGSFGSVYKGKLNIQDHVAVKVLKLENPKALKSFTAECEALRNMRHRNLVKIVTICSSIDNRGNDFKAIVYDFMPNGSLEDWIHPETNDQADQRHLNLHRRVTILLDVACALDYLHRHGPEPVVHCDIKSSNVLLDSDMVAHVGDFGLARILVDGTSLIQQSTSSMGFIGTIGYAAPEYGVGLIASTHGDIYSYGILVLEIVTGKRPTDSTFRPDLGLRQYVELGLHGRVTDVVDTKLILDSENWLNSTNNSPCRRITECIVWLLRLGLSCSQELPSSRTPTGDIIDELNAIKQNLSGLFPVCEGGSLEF", "assay": "Ethylene production in Ubi::XA21 rice leaves", "format": "cell-based, rice (Oryza sativa ssp. japonica)", "settings": "1 μM peptide, 4 hours, gas chromatography, n = 3, Fig. 3C", "method_in_brief": "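Ubi::XA21 Kitaake plants (3–4 weeks, hydroponic) were used. Leaves were cut into ~0.3 to 0.5 mm strips and floated on water overnight at room temperature. Strips were then incubated with water or peptide (1 μM) in sealed tubes. Ethylene accumulated in the headspace over 4 h was measured by gas chromatography.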"}, "XA21 [2]": {"molecular_target": "T1, XA21", "assay": "ROS production", "format": "cell-based, rice (Oryza sativa ssp. japonica)", "method_in_brief": "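Leaves of 4- to 6-week-old hydroponic Kitaake and Ubi::XA21 plants were cut along the midvein into 1–1.5 mm pieces and floated overnight on autoclaved ddH2O. Two pieces per well went into L-012 plus horseradish peroxidase (0.5 to 2 mg/ml), with peptide or mock (ddH2O or peptide buffer). Chemiluminescence was read for 3 h at 0.5 s per reading, n = 6. EC50 was the half-maximal total 3-h ROS over a peptide concentration series.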"}},
  "note": "Non-standard residues stand in square brackets, D forms with d. Residues, ends and D or L forms follow the SMILES beside them. sY = N[C@@H](Cc1ccc(OS(=O)(=O)O)cc1)C(=O)O",
  "data": [
    {"molecule": "HVGGGDYPPPGANPKHDPPPR [RaxX21-Y]", "values": [
      {"measurement": "Ethylene production, result in words", "setting": "XA21 [1]", "result": "but not RaxX21-Y"}
    ]},
    {"molecule": "CC(C)C[C@H](N)C(=O)N[C@@H](Cc1c[nH]c2ccccc12)C(=O)N[C@@H](CCCCN)C(=O)N[C@@H](Cc1c[nH]cn1)C(=O)N[C@H](C(=O)NCC(=O)NCC(=O)NCC(=O)N[C@@H](CC(=O)O)C(=O)N[C@@H](Cc1ccc(OS(=O)(=O)O)cc1)C(=O)N1CCC[C@H]1C(=O)N1CCC[C@H]1C(=O)N1CCC[C@H]1C(=O)NCC(=O)N[C@@H](C)C(=O)N[C@@H](CC(N)=O)C(=O)N1CCC[C@H]1C(=O)N[C@@H](CCCCN)C(=O)N[C@@H](Cc1c[nH]cn1)C(=O)N[C@@H](CC(=O)O)C(=O)N1CCC[C@H]1C(=O)N1CCC[C@H]1C(=O)N1CCC[C@H]1C(=O)N[C@@H](CCCNC(=N)N)C(=O)O)C(C)C", "note": "[RaxX24-sY] (H-LWKHVGGGD[sY]PPPGANPKHDPPPR-OH; N-terminus and C-terminus assumed)", "values": [
      {"measurement": "EC50", "setting": "XA21 [2]", "result": "~30", "unit": "nM"}
    ]}
  ]
}
